Assay results as given in ChEMBL document CHEMBL2406922, “Synthesis and Metabolic Studies of Host Directed Inhibitors for Anti Viral Therapy” (ACS Med Chem Lett, 2013).

What was measured:
[1] = Antiviral activity against Measles virus Edmonston infected in african green monkey Vero cells after 20 hrs by luciferase reporter gene assay; format: functional, cell-based, Measles virus strain Edmonston; settings: Measles morbillivirus
Summary of the method: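 Cells seeded at 3×10^4/well and incubated 20 h, then infected with Renilla luciferase-expressing recombinant MeV-Edmonston (recMeV-ren) at MOI 0.2 TCID50/cell. Luciferase substrate added 28 h post-infection; bioluminescence read to quantify reporter expression.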

Influenza A virus [2] = assay: Antiviral activity against Influenza A virus A/sw/Texas/2009(H1N1) virus by firefly luciferase reporter gene assay; format: functional, organism-based
Summary of the method: (§1)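 293T cells were transfected with an IAV firefly-luciferase minigenome reporter plasmid (1 µg/10^5 cells), cryopreserved 28 h post-transfection, thawed, and seeded at 3×10^4 cells/well. After 20 h they were infected with TPCK-trypsin-activated IAV (MOI 0.1 pfu/cell). Luciferase bioluminescence was read 28 h post-infection after adding Bright-Glo or Dual-Glo substrate.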

Influenza A virus [3] = assay: Antiviral activity against Influenza A virus WSN/1933 (H1N1) infected in human 293T cells after 20 hrs by luciferase reporter gene assay; format: functional, organism-based; settings: A/WSN/1933(H1N1), HEK-293T; summary of the method: as §1
[4] = test system: Respiratory syncytial virus; assay: Antiviral activity against Respiratory syncytial virus by firefly luciferase reporter gene assay; format: functional, organism-based; settings: human respiratory syncytial virus
Influenza A virus [5] = assay: Antiviral activity against Influenza A virus A/Aichi/1968(H3N2) by firefly luciferase reporter gene assay; format: functional, organism-based; summary of the method: as §1
Liver = assay: (§2) Half life in human liver S9 fraction; format: ADME, subcellular; settings: s9
[6] = Half life in hamster liver S9 fraction; format: ADME, subcellular; settings: cricetinae
[7] = Solubility of the compound at pH 7.4; format: physicochemical; settings: buffer
[8] = as §2; format: ADME, subcellular; settings: liver S9 fraction

SMILES	EC50 [1] [µM]	EC50 (Influenza A virus [3]) [µM]	also measured
CCOC(=O)Cn1c(-c2nonc2NC(=O)c2ccccc2F)nc2ccccc21	0.023	0.012	EC50 (Influenza A virus [2]): 0.1 µM; EC50 [4]: 0.14 µM; EC50 (Influenza A virus [5]): 0.05 µM
C#CCn1c([S+](=O)([O-])Cc2ccc(F)cc2)nc(-c2ccccc2)c1-c1ccccc1	0.74	0.5	t1/2 (Liver): 19 min; EC50 (Influenza A virus [2]): 0.2 µM; half-life [6]: < 2.5 min; EC50 [4]: 0.45 µM; EC50 (Influenza A virus [5]): 0.92 µM
COc1ccc(-n2c(SC(C)C(=O)Nc3ccc(C)cc3Cl)nc3ccccc32)cc1 (stereo unspecified)			EC50 (Influenza A virus [2]): 0.04 µM; EC50 [4]: 0.07 µM
Cn1c(S(=O)(=O)C(F)(F)c2ccccc2)nc(-c2ccccc2)c1-c1ccccc1	> 10	> 10	
Cn1c(S(=O)(=O)C(F)(F)c2ccc(F)cc2)nc(-c2ccc(F)cc2)c1-c1ccc(F)cc1	> 10	> 10	t1/2 (Liver): > 90 min; half-life [6]: 54 min
Cn1c(S(=O)(=O)Nc2ccccc2)nc(-c2ccccc2)c1-c1ccccc1	> 10	> 10	t1/2 (Liver): 27 min; half-life [6]: < 2.5 min
Cn1c(C(=O)Nc2ccccc2F)nc(-c2ccccc2)c1-c1ccccc1	9	10	
Cn1c(C(=O)Nc2ccccc2[N+](=O)[O-])nc(-c2ccccc2)c1-c1ccccc1	9	6	
Cn1c(C(=O)Cc2ccccc2)nc(-c2ccccc2)c1-c1ccccc1	> 10	10	t1/2 (Liver): > 90 min; half-life [6]: 5 min
Cn1c(C(O)Cc2ccccc2)nc(-c2ccccc2)c1-c1ccccc1 (stereo unspecified)	> 10	> 10	
Cn1c(CCc2ccccc2)nc(-c2ccccc2)c1-c1ccccc1	6	10	
CN(Cc1nc(-c2ccccc2)c(-c2ccccc2)n1C)c1ccccc1	0.91	0.88	t1/2 (Liver): 165 min; solubility [7]: < 15 µg/mL; half-life [6]: < 5 min
CN(Cc1nc(-c2ccccc2)c(-c2ccccc2)n1C)c1ccc(O)cc1	10	10	
CN(Cc1nc(-c2ccccc2)c(-c2ccccc2)n1C)c1ccccc1C(=O)O	3	3	solubility [7]: > 300 µg/mL
CN(Cc1nc(-c2ccccc2)c(-c2ccccc2)n1C)c1ccccn1	10	10	
Cn1c(CN(Cc2ccccc2)c2ccccc2)nc(-c2ccccc2)c1-c1ccccc1	> 10	> 10	
CCN(Cc1nc(-c2ccccc2)c(-c2ccccc2)n1C)c1ccccc1	10	10	
CCOC(=O)Cn1c(-c2ncsc2NC(=O)c2c(F)cccc2F)nc2ccccc21	10	10	

SMILES	EC50 [1] [µM]	EC50 (Influenza A virus [3]) [µM]	also measured
CC(C)n1c(-c2csc(NC(=O)c3c(F)cccc3F)n2)nc2ccccc21	10	4	
O=C(O)Cn1c(-c2csc(NC(=O)c3c(F)cccc3F)n2)nc2ccccc21	> 10	> 10	
Cn1cc(NC(=O)c2ccccc2F)c(-c2nc3ccccc3[nH]2)n1	> 10	> 10	
Nc1ccc(C(=O)Cn2c(-c3nccnc3NC(=O)c3ccccc3)nc3ccccc32)cc1	> 10	> 10	
O=S(=O)(Cc1ccccc1)c1nc(-c2ccccc2)c(-c2ccccc2)[nH]1	> 10	> 10	t1/2 (Liver): 14 min; half-life [6]: < 2.5 min
Cn1c(S(=O)(=O)Cc2ccccc2)nc(-c2ccccc2)c1-c1ccccc1	4	0.3	half-life [8]: 2 min; half-life [6]: < 2.5 min
Cn1c(S(=O)(=O)Cc2ccc(F)cc2)nc(-c2ccc(F)cc2)c1-c1ccc(F)cc1	> 10	> 10	t1/2 (Liver): < 2.5 min; half-life [6]: < 2.5 min
CCn1c(S(=O)(=O)Cc2ccccc2)nc(-c2ccccc2)c1-c1ccccc1	1	2	
O=S(=O)(Cc1ccccc1)c1nc(-c2ccccc2)c(-c2ccccc2)n1Cc1ccccc1	> 10	10	
C=CCn1c(S(=O)(=O)Cc2ccc(F)cc2)nc(-c2ccccc2)c1-c1ccccc1	4.6	4.2	
Cn1c(S(=O)(=O)Cc2ccncc2)nc(-c2ccccc2)c1-c1ccccc1	> 10	> 10	
Cn1c(S(=O)(=O)Cc2cccnc2)nc(-c2ccccc2)c1-c1ccccc1	9	> 10	
Cn1c(S(=O)(=O)Cc2ccc(F)cc2)nc(-c2ccc(F)cc2)c1-c1ccncc1	> 10	> 10	
Cn1c(S(=O)(=O)Cc2ccc(F)cc2)nc(-c2ccc(F)cc2)c1-c1cccnc1	> 10	> 10	
Cn1c(SCc2ccccc2)nc(-c2ccccc2)c1-c1ccccc1	6	0.4	t1/2 (Liver): 15 min; half-life [6]: 3 min
O=C(Nc1nonc1-c1nc2ccccc2[nH]1)c1ccccc1F	> 10	> 10	
Nc1ccc(C(=O)Cn2c(-c3nonc3NC(=O)c3ccccc3F)nc3ccccc32)cc1	0.4	0.7	
